From ChEMBL document CHEMBL3352510, “Anti-Inflammatory Spirostanol and Furostanol Saponins from Solanum macaonense” (J Nat Prod, 2014)
Calls of active or inactive are those of the source. The rule behind the calls is not given here.

Assays:
Neutrophil [1] = assay: Inhibition of FMLP/CB-stimulated superoxide production in human neutrophils preincubated for 5 mins before FMLP/CB treatment by spectrophotometry; type: functional, cell-based
Procedure, shortened: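 Neutrophils equilibrated with ferricytochrome c (0.5 mg/mL) and 1 mM Ca2+ at 37 °C for 2 min, treated with compound for 5 min, primed with cytochalasin B (1 μg/mL) for 3 min, then stimulated with FMLP 100 nM for 10 min. IC50 given as mean ± SEM, n = 3 or 4. Diphenyleneiodonium as positive control.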

Neutrophil [2] = assay: Inhibition of FMLP/CB-stimulated elastase release in human neutrophils preincubated for 5 mins before FMLP/CB treatment using MeO-Suc-Ala-Ala-Pro-Val-pnitroanilide by spectrophotometry; type: functional, cell-based
Procedure, shortened: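 Neutrophils, after hypotonic lysis of erythrocytes, kept in Ca2+-free HBSS pH 7.4. Equilibrated 2 min at 37 °C with MeO-Suc-Ala-Ala-Pro-Val-p-nitroanilide (100 μM), given compound for 5 min, then activated with FMLP 100 nM plus cytochalasin B 0.5 μg/mL. Absorbance at 405 nm tracked continuously and expressed as percent of drug-free activated control. IC50 reported as mean ± SEM, n = 3 or 4. Sivelestat as positive control.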

[3] = Cytotoxicity against human neutrophils assessed as reduction in cell viability up to 10 uM by LDH release assay; type: cell-based; conditions: neutrophil
Procedure, shortened: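 Neutrophils held in Ca2+-free HBSS, pH 7.4, at 4 °C before use. Compounds tested up to 10 μM. Membrane damage scored as LDH in cell-free medium, expressed as a percentage of total LDH release.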

RBL-2H3 = assay: Anti-inflammatory activity in rat RBL2H3 cells assessed as inhibition of beta-hexosaminidase release at 1 to 64 uM after 48 hrs by degranulation assay relative to control; type: functional, cell-based
Procedure, shortened: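 RBL-2H3 cells grown in DMEM/F12 with 10% FBS, seeded at 10^4 cells/well, exposed to compound (0, 1, 4, 16, 64 μM) for 48 h. Sensitized overnight with anti-DNP IgE ([…]), washed in Tyrode's buffer, then challenged with DNP-BSA (0.1 μg/mL) for 1 h. Reaction stopped on ice. Supernatant incubated 1 h with p-nitrophenyl-N-acetyl-D-glucosaminide (0.1 M, citrate buffer), stopped with bicarbonate, read at 405 nm. Release % = (sample − background)/(total lysate − background) × 100. Dexamethasone 100 nM as positive control.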

[4] = Cytotoxicity against rat RBL2H3 cells assessed as reduction in cell viability by MTT assay; type: cell-based; conditions: rbl-2h3
Procedure, shortened: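 Viability of RBL-2H3 cells by MTT, run alongside the degranulation assay. Cells cultured in DMEM/F12 with 10% FBS and exposed to compound at 0–64 μM.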

[5] = Antidegranulation activity in rat RBL2H3 cells assessed as inhibition of DNP-BSA-stimulated beta-hexosaminidase release

Row | SMILES | IC50 (Neutrophil [1]) | IC50 (Neutrophil [2]) | further results
1 | CO[C@]1(CC[C@@H](C)CO[C@@H]2O[C@H](CO)[C@@H](O)[C@H](O)[C@H]2O)O[C@H]2C[C@H]3[C@@H]4C[C@H](O[C@@H]5O[C@H](C)[C@@H](O)[C@H](O[C@@H]6OC[C@@H](O)[C@H](O)[C@H]6O)[C@H]5O)[C@H]5CC(=O)CC[C@]5(C)[C@H]4CC[C@]3(C)[C@H]2[C@@H]1C | > 10 µM | – | –
2 | C[C@@H]1CC[C@@]2(OC1)O[C@H]1C[C@H]3[C@@H]4C[C@H](O[C@@H]5O[C@H](C)[C@@H](O)[C@H](O)[C@H]5O)[C@H]5C[C@@H](O)CC[C@]5(C)[C@H]4CC[C@]3(C)[C@H]1[C@@H]2C | 7 µM | 3.7 µM | Activity [3]: Non-toxic
3 | CC1=C(C(O)C[C@@H](C)CO[C@@H]2O[C@H](CO)[C@@H](O)[C@H](O)[C@H]2O)O[C@H]2C[C@H]3[C@@H]4C[C@H](O[C@@H]5O[C@H](C)[C@@H](O)[C@H](O[C@@H]6OC[C@@H](O)[C@H](O)[C@H]6O)[C@H]5O)[C@H]5C[C@@H](O)CC[C@]5(C)[C@H]4CC[C@]3(C)[C@@H]12 (stereo partly specified) | > 10 µM | – | –
4 | C[C@@H]1CC[C@@]2(OC1)O[C@H]1C[C@H]3[C@@H]4C[C@H](O)[C@H]5C[C@@H](O[C@@H]6O[C@H](CO)[C@@H](O[C@H]7O[C@@H](C)[C@H](O)[C@@H](O)[C@H]7O)[C@H](O)[C@H]6O[C@H]6O[C@@H](C)[C@H](O)[C@@H](O)[C@H]6O)CC[C@]5(C)[C@H]4CC[C@]3(C)[C@H]1[C@@H]2C | > 10 µM | – | –
5 | CO[C@]1(CC[C@@H](C)CO[C@@H]2O[C@H](CO)[C@@H](O)[C@H](O)[C@H]2O)O[C@H]2C[C@H]3[C@@H]4C[C@H](O[C@@H]5O[C@H](C)[C@@H](O)[C@H](O[C@@H]6OC[C@@H](O)[C@H](O)[C@H]6O)[C@H]5O)[C@H]5C[C@@H](O)CC[C@]5(C)[C@H]4CC[C@]3(C)[C@H]2[C@@H]1C | > 10 µM | – | –
6 | CC1=C(CC[C@@H](C)CO[C@@H]2O[C@H](CO)[C@@H](O)[C@H](O)[C@H]2O)O[C@H]2C[C@H]3[C@@H]4C[C@H](O[C@@H]5O[C@H](C)[C@@H](O)[C@H](O[C@@H]6OC[C@@H](O)[C@H](O)[C@H]6O)[C@H]5O)[C@H]5C[C@@H](O)CC[C@]5(C)[C@H]4CC[C@]3(C)[C@@H]12 | > 10 µM | – | –
7 | C[C@H](CC[C@@]1(O)O[C@H]2C[C@H]3[C@@H]4C[C@H](O[C@@H]5O[C@H](C)[C@@H](O)[C@H](O[C@@H]6OC[C@@H](O)[C@H](O)[C@H]6O)[C@H]5O)[C@H]5C[C@@H](O)CC[C@]5(C)[C@H]4CC[C@]3(C)[C@H]2[C@@H]1C)CO[C@@H]1O[C@H](CO)[C@@H](O)[C@H](O)[C@H]1O | > 10 µM | – | –
8 | C[C@@H]1CC[C@@]2(OC1)O[C@H]1C[C@H]3[C@@H]4C[C@H](O[C@@H]5O[C@H](C)[C@@H](O)[C@H](O[C@@H]6OC[C@@H](O)[C@H](O)[C@H]6O)[C@H]5O)[C@H]5C[C@@H](O)CC[C@]5(C)[C@H]4CC[C@]3(C)[C@H]1[C@@H]2C | 4 µM | 1 µM | –
9 | CC(C)(C)C(=O)Oc1ccc(S(=O)(=O)Nc2ccccc2C(=O)NCC(=O)O)cc1 [SIVELESTAT] | – | 50 µM | –
10 | C[C@@H]1CC[C@@]2(OC1)O[C@H]1C[C@H]3[C@@H]4C[C@H](O[C@@H]5O[C@H](CO)[C@@H](O)[C@H](O)[C@H]5O)[C@H]5C[C@@H](O)CC[C@]5(C)[C@H]4CC[C@]3(C)[C@H]1[C@@H]2C | > 10 µM | – | –
11 | C[C@@H]1CC[C@@]2(OC1)O[C@H]1C[C@H]3[C@@H]4C[C@H](O[C@@H]5OC[C@@H](O)[C@H](O[C@@H]6OC[C@@H](O)[C@H](O)[C@H]6O)[C@H]5O)[C@H]5C[C@@H](O)CC[C@]5(C)[C@H]4CC[C@]3(C)[C@H]1[C@@H]2C | > 10 µM | 4.2 µM | Activity [3]: Non-toxic; Activity (RBL-2H3): inactive; Activity [4]: Active
12 | C[C@H]1CO[C@@]2(O[C@H]3C[C@H]4[C@@H]5C[C@H](O[C@@H]6O[C@H](C)[C@@H](O)[C@H](O[C@@H]7OC[C@@H](O)[C@H](O)[C@H]7O)[C@H]6O)[C@H]6C[C@@H](O)CC[C@]6(C)[C@H]5CC[C@]4(C)[C@H]3[C@@H]2C)[C@@H](O)C1 | > 10 µM | – | –
13 | C[C@H](CC[C@@]1(O)O[C@H]2C[C@H]3[C@@H]4C[C@H](O)[C@H]5C[C@@H](O[C@@H]6O[C@H](CO)[C@@H](O)[C@H](O)[C@H]6O)CC[C@]5(C)[C@H]4CC[C@]3(C)[C@H]2[C@@H]1C)CO[C@@H]1O[C@H](CO)[C@@H](O)[C@H](O)[C@H]1O | > 10 µM | – | –
14 | c1ccc2c(c1)[I+]c1ccccc1-2 [DIPHENYLENEIODONIUM] | 0.8 µM | – | –
15 | C[C@@H]1CC[C@@]2(OC1)O[C@H]1C[C@H]3[C@@H]4C[C@H](O[C@@H]5O[C@H](C)[C@@H](O)[C@H](O[C@@H]6OC[C@@H](O)[C@H](O)[C@H]6O)[C@H]5O)[C@H]5CC(=O)CC[C@]5(C)[C@H]4CC[C@]3(C)[C@H]1[C@@H]2C | > 10 µM | 3.2 µM | Activity [3]: Non-toxic; Activity (RBL-2H3): inactive; inhibition of degranulation [5]: > 90%
16 | C[C@H](CC[C@@]1(O)O[C@H]2C[C@H]3[C@@H]4C[C@H](O)[C@H]5C[C@@H](O[C@@H]6O[C@H](CO)[C@@H](O)[C@H](O)[C@H]6O[C@@H]6O[C@@H](C)[C@H](O)[C@@H](O)[C@H]6O)CC[C@]5(C)[C@H]4CC[C@]3(C)[C@H]2[C@@H]1C)CO[C@@H]1O[C@H](CO)[C@@H](O)[C@H](O)[C@H]1O | > 10 µM | – | –
17 | C[C@@H]1CC[C@@]2(OC1)O[C@H]1C[C@H]3[C@@H]4C[C@H](O[C@@H]5OC[C@@H](O)[C@H](O)[C@H]5O)[C@H]5C[C@@H](O)CC[C@]5(C)[C@H]4CC[C@]3(C)[C@H]1[C@@H]2C | 7.6 µM | 4.4 µM | Activity [3]: Non-toxic
18 | C[C@@H]1CC[C@@]2(OC1)O[C@H]1C[C@H]3[C@@H]4C[C@H](O)[C@H]5C[C@@H](O)CC[C@]5(C)[C@H]4CC[C@]3(C)[C@H]1[C@@H]2C [CHLOROGENIN] | 6.1 µM | > 10 µM | –
19 | C[C@H](C/C=C1/O[C@H]2C[C@H]3[C@@H]4C[C@H](O[C@@H]5O[C@H](C)[C@@H](O)[C@H](O[C@@H]6OC[C@@H](O)[C@H](O)[C@H]6O)[C@H]5O)[C@H]5C[C@@H](O)CC[C@]5(C)[C@H]4CC[C@]3(C)[C@H]2[C@@]1(C)O)CO[C@@H]1O[C@H](CO)[C@@H](O)[C@H](O)[C@H]1O | > 10 µM | – | –
20 | CO[C@]1(CC[C@@H](C)CO[C@@H]2O[C@H](CO)[C@@H](O)[C@H](O)[C@H]2O)O[C@H]2C[C@H]3[C@@H]4C[C@H](O[C@@H]5OC[C@@H](O)[C@H](O[C@@H]6OC[C@@H](O)[C@H](O)[C@H]6O)[C@H]5O)[C@H]5C[C@@H](O)CC[C@]5(C)[C@H]4CC[C@]3(C)[C@H]2[C@@H]1C | > 10 µM | – | –
21 | C[C@@H]1CC[C@@]2(OC1)O[C@H]1C[C@H]3[C@@H]4C[C@H](O[C@@H]5O[C@H](C)[C@@H](O)[C@H](O)[C@H]5O)[C@H]5C[C@@H](O[C@@H]6O[C@H](CO)[C@@H](O)[C@H](O)[C@H]6O)CC[C@]5(C)[C@H]4CC[C@]3(C)[C@H]1[C@@H]2C | > 10 µM | – | –
22 | C[C@H](CC[C@@]1(O)O[C@H]2C[C@H]3[C@@H]4C[C@H](O[C@@H]5O[C@H](C)[C@@H](O)[C@H](O)[C@H]5O)[C@H]5C[C@@H](O[C@@H]6O[C@H](CO)[C@@H](O)[C@H](O)[C@H]6O)CC[C@]5(C)[C@H]4CC[C@]3(C)[C@H]2[C@@H]1C)CO[C@@H]1O[C@H](CO)[C@@H](O)[C@H](O)[C@H]1O | > 10 µM | – | –
